Data as given in ChEMBL document CHEMBL1140409, “Discovery of potent, nonsystemic apical sodium-codependent bile acid transporter inhibitors (Part 2)” (J Med Chem, 2005).

Assays:
[1] = target: T1, Ileal sodium/bile acid cotransporter (Homo sapiens, UniProt Q12908); assay: In vitro inhibition of ASBT mediated uptake of [14C]taurocholate (5 uM) in baby hamster cells expressing human IBAT; type: cell-based
T1 sequence (Q12908 whole entry): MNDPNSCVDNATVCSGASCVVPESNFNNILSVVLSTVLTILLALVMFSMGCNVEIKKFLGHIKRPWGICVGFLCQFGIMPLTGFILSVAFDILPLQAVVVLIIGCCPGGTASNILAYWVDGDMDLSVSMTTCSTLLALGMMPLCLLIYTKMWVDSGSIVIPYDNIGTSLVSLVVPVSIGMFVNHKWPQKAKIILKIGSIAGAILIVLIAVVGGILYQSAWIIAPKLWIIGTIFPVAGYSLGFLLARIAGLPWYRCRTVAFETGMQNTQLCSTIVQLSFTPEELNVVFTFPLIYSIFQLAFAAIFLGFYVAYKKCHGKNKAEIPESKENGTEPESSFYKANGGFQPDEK

[2] = Amount (dissolved in aqueous Tween-80) in bile of rat was determined by fecal bile acid content for 45 min in a 37 degree C; type: ADME, tissue-based, Feces; set-up: concentration or dose not given beside the values; details: in vivo, 0.75 h
Outline: (§1)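 Male Wistar rats (275–300 g) were gavaged once each morning for 4 days at 5, 0.2 or 0.04 mpk in aqueous 0.2% (v/v) Tween-80 (2 mL/kg). Feces from the final 48 h were homogenized in twice their weight of water. Homogenate was diluted in butanol/water (2:0.6), extracted 45 min at 37 °C, centrifuged, and bile acids (μmol/day) measured enzymatically. Scores compared against a reference analogue at 0.04 mg/kg.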

[3] = Efficacy to increase fecal bile acid excretion; + is more efficacious; type: ADME, tissue-based, Feces; details: rat; outline: as §1

Structure (SMILES) | IC50 [1] [nM] | Activity [2] [%] | Efficacy [3]
CCCCC1(CCCC)CS(=O)(=O)c2ccc(N(C)C)cc2[C@@H](c2ccc[n+](C)c2)[C@H]1O (racemic) | 220 |  | 
CCCCC1(CCCC)CS(=O)(=O)c2ccc(N(C)C)cc2[C@@H](c2ccc(OCCOCCOCC[N+]34CCN(CC3)CC4)cc2)[C@H]1O | 4 |  | 
CCCCC1(CCCC)CS(=O)(=O)c2ccc(N(C)C)cc2[C@@H](c2cccc(CS(=O)(=O)O)c2)[C@H]1O (racemic) | 3.7 |  | 
CCCCC1(CCCC)CS(=O)(=O)c2ccc(N(C)C)cc2[C@@H](c2ccc(OCCOCCOCCN3CCCN(C)CCN(C)CCCN(C)CC3)c(F)c2)[C@H]1O | 3 |  | 
CCCCC1(CCCC)CS(=O)(=O)c2ccc(N(C)C)cc2[C@@H](c2ccc(C(=O)O)cc2)[C@H]1O (racemic) | 320 |  | 
CCCCC1(CCCC)CS(=O)(=O)c2ccc(N(C)C)cc2[C@@H](c2ccc(OCCN(C)C)cc2)[C@H]1O | 340 |  | 
CCCCC1(CCCC)CS(=O)(=O)c2ccc(N(C)C)cc2[C@@H](c2ccc(OCCCCC[N+](CC)(CC)CC)cc2)[C@H]1O | 2 |  | 
CCCCC1(CCCC)CS(=O)(=O)c2ccc(N(C)C)cc2[C@@H](c2ccc(C[N+](CC)(CC)CC)cc2)[C@H]1O (racemic) | 5500 |  | 
CCCCC1(CCCC)CS(=O)(=O)c2ccc(N(C)C)cc2[C@@H](c2ccc(OC)cc2)[C@H]1O (racemic) | 6.8 |  | 
CCCCC1(CCCC)CS(=O)(=O)c2ccc(N(C)C)cc2[C@@H](c2cccc(CN(C)C)c2)[C@H]1O (racemic) | 47 |  | 
CCCCC1(CCCC)CS(=O)(=O)c2ccc(N(C)C)cc2[C@@H](c2ccc(CO)cc2)[C@H]1O (racemic) | 11 |  | 
CCCCC1(CCCC)CS(=O)(=O)c2ccc(N(C)C)cc2[C@@H](c2cccnc2)[C@H]1O (racemic) | 7.5 |  | 
CCCCC1(CCCC)CS(=O)(=O)c2ccc(N(C)C)cc2[C@@H](c2cccc(CO)c2)[C@H]1O (racemic) | 4.5 |  | 
CCCCC1(CCCC)CS(=O)(=O)c2ccc(N(C)C)cc2[C@@H](c2ccc(OCc3cc[n+](CC)cc3)cc2)[C@H]1O | 6 |  | 
CCCCC1(CCCC)CS(=O)(=O)c2ccc(N(C)C)cc2[C@@H](c2cccc(C[n+]3ccccc3)c2)[C@H]1O (racemic) | 7.5 |  | 
CCCCC1(CCCC)CS(=O)(=O)c2ccc(N(C)C)cc2[C@@H](c2cccc(N)c2)[C@H]1O (racemic) | 2 |  | 
CCCCC1(CCCC)CS(=O)(=O)c2ccc(N(C)C)cc2[C@@H](c2ccc(OCc3ccncc3)cc2)[C@H]1O | 28 |  | 
CCCCC1(CCCC)CS(=O)(=O)c2ccc(N(C)C)cc2[C@@H](c2ccc(OCCOCCOCCN(CC)CC)cc2)[C@H]1O | 30 |  | 
CCCCC1(CCCC)CS(=O)(=O)c2ccc(N(C)C)cc2[C@@H](c2ccccn2)[C@H]1O (racemic) | 5 |  | 
CCCCC1(CCCC)CS(=O)(=O)c2ccc(N(C)C)cc2[C@@H](c2ccc(C[N+](C)(C)C)cc2)[C@H]1O (racemic) | 8800 |  | 
CCCCC1(CCCC)CS(=O)(=O)c2ccc(N(C)C)cc2[C@@H](c2ccc(OCCOCCOCC[N+](C)(C)C)cc2)[C@H]1O | 4 |  | 

Structure (SMILES) | IC50 [1] [nM] | Activity [2] [%] | Efficacy [3]
CCCCC1(CCCC)CS(=O)(=O)c2ccc(N(C)C)cc2[C@@H](c2ccc(OCc3ccc(CN(CC(=O)O)CC(=O)O)cc3)cc2)[C@H]1O |  | 0.12 | 
CCCCC1(CCCC)CS(=O)(=O)c2ccc(N(C)C)cc2[C@@H](c2ccc(OC)c(OC)c2)[C@H]1O (racemic) | 20 |  | 
CCCCC1(CCCC)CS(=O)(=O)c2ccc(N(C)C)cc2[C@@H](c2cccc(OC)c2)[C@H]1O (racemic) | 11 |  | 
CCCCC1(CCCC)CS(=O)(=O)c2ccc(N(C)C)cc2[C@@H](c2cccc(Nc3cc[n+](C)cc3)c2)[C@H]1O | 2 |  | 
CCCCC1(CCCC)CS(=O)(=O)c2ccc(N(C)C)cc2[C@@H](c2ccc(OCCOCC[N+](CC)(CC)CC)cc2)[C@H]1O | 5.7 |  | 
CCCCC1(CCCC)CS(=O)(=O)c2ccc(N(C)C)cc2[C@@H](c2ccc(OCCCC[N+]34CCN(CC3)CC4)cc2)[C@H]1O |  | 0.12 | More efficacious than analogue 2
CCCCC1(CCCC)CS(=O)(=O)c2ccc(N(C)C)cc2[C@@H](c2ccc(C(=O)OC)cc2)[C@H]1O (racemic) | 41 |  | 
CCCCC1(CCCC)CS(=O)(=O)c2ccc(N(C)C)cc2[C@@H](c2ccc(OC)c(F)c2)[C@H]1O (racemic) | 3.6 |  | 
CCCCC1(CCCC)CS(=O)(=O)c2ccc(N(C)C)cc2[C@@H](c2ccc(OCc3cc[n+](C)cc3)cc2)[C@H]1O | 0.75 | 0.03 | More efficacious than analogue 2
CCCCC1(CCCC)CS(=O)(=O)c2ccc(N(C)C)cc2[C@@H](c2ccc(OCc3ccc(C[N+]45CCN(CC4)CC5)cc3)cc2)[C@H]1O [MARALIXIBAT] |  | 0.11 | More efficacious than analogue 2
CCCCC1(CCCC)CS(=O)(=O)c2ccc(N(C)C)cc2[C@@H](c2ccsc2)[C@H]1O (racemic) | 5 |  | 
CCCCC1(CCCC)CS(=O)(=O)c2ccc(N(C)C)cc2[C@@H](c2ccc(OCCOCC[N+]34CCN(CC3)CC4)cc2)[C@H]1O | 8.5 |  | 
CCCCC1(CCCC)CS(=O)(=O)c2ccc(N(C)C)cc2[C@@H](c2ccc(OCCCCCN(CC)CC)cc2)[C@H]1O | 16 |  | 
CCCCC1(CCCC)CS(=O)(=O)c2ccc(N(C)C)cc2[C@@H](c2ccc3cc(O)ccc3c2)[C@H]1O (racemic) | 17 |  | 
CCCCC1(CCCC)CS(=O)(=O)c2ccc(N(C)C)cc2[C@@H](c2ccc(O)c(O)c2)[C@H]1O (racemic) | 9.5 |  | 
CCCCC1(CCCC)CS(=O)(=O)c2ccc(N(C)C)cc2[C@@H](c2ccc(C[n+]3ccccc3)cc2)[C@H]1O (racemic) | 850 |  | 
CCCCC1(CCCC)CS(=O)(=O)c2ccc(N(C)C)cc2[C@@H](c2cccc(C[N+](C)(C)C)c2)[C@H]1O | 67 |  | 
CCCCC1(CCCC)CS(=O)(=O)c2ccc(N(C)C)cc2[C@@H](c2ccc(CN(CC)CC)cc2)[C@H]1O (racemic) | 930 |  | 
CCCCC1(CCCC)CS(=O)(=O)c2ccc(N(C)C)cc2[C@@H](c2cccc(NC(=O)CCCC[N+](CC)(CC)CC)c2)[C@H]1O | 0.76 |  | 
CCCCC1(CCCC)CS(=O)(=O)c2ccc(N(C)C)cc2[C@@H](c2cccc3ccccc23)[C@H]1O (racemic) | 620 |  | 
CCCCC1(CCCC)CS(=O)(=O)c2ccc(N(C)C)cc2[C@@H](c2cccc(OCC[N+](CC)(CC)CC)c2)[C@H]1O | 7 |  | 

Structure (SMILES) | IC50 [1] [nM] | Activity [2] [%] | Efficacy [3]
CCCCC1(CCCC)CS(=O)(=O)c2ccc(N(C)C)cc2[C@@H](c2ccc(OCCCCCN(CC(=O)O)CC(=O)O)cc2)[C@H]1O | 2.3 | 0.24 | More efficacious than analogue 2
CCCCC1(CCCC)CS(=O)(=O)c2ccc(N(C)C)cc2[C@@H](c2cccc(OCCN(CC)CC)c2)[C@H]1O | 45 |  | 
CCCCC1(CCCC)CS(=O)(=O)c2ccc(N(C)C)cc2[C@@H](c2ccc(O)cc2)[C@H]1O (racemic) | 2.2 |  | 
CCCCC1(CCCC)CS(=O)(=O)c2ccc(N(C)C)cc2[C@@H](c2cccs2)[C@H]1O (racemic) | 30 |  | 
CCCCC1(CCCC)CS(=O)(=O)c2ccc(N(C)C)cc2[C@@H](c2ccc(OCC(=O)NCC(=O)O)cc2)[C@H]1O |  | 7.14 | More efficacious than analogue 2
CCCCC1(CCCC)CS(=O)(=O)c2ccc(N(C)C)cc2[C@@H](c2ccc(C(C)(C)C)cc2)[C@H]1O (racemic) | 1000 |  | 
CCCCC1(CCCC)CS(=O)(=O)c2ccc(N(C)C)cc2[C@@H](c2ccc(OCC[N+](C)(C)C)cc2)[C@H]1O | 260 |  | 
CCCCC1(CCCC)CS(=O)(=O)c2ccc(N(C)C)cc2[C@@H](c2ccncc2)[C@H]1O (racemic) | 8 |  | 
CCCCC1(CCCC)CS(=O)(=O)c2ccc(N(C)C)cc2[C@@H](c2cccc(Nc3ccncc3)c2)[C@H]1O | 52 |  | 
CCCCC1(CCCC)CS(=O)(=O)c2ccc(N(C)C)cc2[C@@H](c2ccc(OCCOCCOCCN(CCO)CCO)cc2)[C@H]1O | 9 |  | 
CCCCC1(CCCC)CS(=O)(=O)c2ccc(N(C)C)cc2[C@@H](c2ccc3cc(OC)ccc3c2)[C@H]1O (racemic) | 75 |  | 
CCCCC1(CCCC)CS(=O)(=O)c2ccc(N(C)C)cc2[C@@H](c2cccc(NCC(=O)NCC(=O)O)c2)[C@H]1O | 0.3 |  | 
CCCCC1(CCCC)CS(=O)(=O)c2ccc(N(C)C)cc2[C@@H](c2ccc(OCCCCC[N+]34CCN(CC3)CC4)cc2)[C@H]1O | 0.5 |  | 
CCCCC1(CCCC)CS(=O)(=O)c2ccc(N(C)C)cc2[C@@H](c2cccc(OCCCCC[N+](CC)(CC)CC)c2)[C@H]1O | 2 |  | 
CCCCC1(CCCC)CS(=O)(=O)c2ccc(N(C)C)cc2[C@@H](c2ccc(F)c(F)c2)[C@H]1O (racemic) | 22 |  | 
CCCCC1(CCCC)CS(=O)(=O)c2ccc(N(C)C)cc2[C@@H](c2cccc(C(=O)OC)c2)[C@H]1O (racemic) | 7 |  | 
CCCCC1(CCCC)CS(=O)(=O)c2ccc(N(C)C)cc2[C@@H](c2ccc(SC)cc2)[C@H]1O (racemic) | 42 |  | 
CCCCC1(CCCC)CS(=O)(=O)c2ccc(N(C)C)cc2[C@@H](c2cccc(O)c2)[C@H]1O (racemic) | 7.3 |  | 
CCCCC1(CCCC)CS(=O)(=O)c2ccc(N(C)C)cc2[C@@H](c2ccc(OCCC[N+]34CCN(CC3)CC4)cc2)[C@H]1O |  | 0.21 | More efficacious than analogue 2
